Here are results for six molecules from ChEMBL document CHEMBL1146679, “Synthesis and biological evaluation of pyrrolo[2,1-c][1,4]benzodiazepine (PBD) C8 cyclic amine conjugates” (2004).

The test system of assay [1] is A2780. In words: Concentration required to inhibit A2780cisR cell growth when compared with control after incubation for 96 h at 37 C. It is filed as functional, cell-based. The conditions noted are these: Homo sapiens. An outline of the steps:
(§1)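 Human ovarian tumour lines (SKOV-3, A2780, A2780cisR, CH1, CH1cisR) exposed to agent for 96 h at 37 °C; growth compared with PBD-free controls; IC50 taken as concentration giving 50% growth inhibition.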

Assay [2] relates to A2780. Nature of the assay: Resistance factor was determined as IC50 cisplatin-resistant/parent for human A2780 ovarian cell line. It is filed as functional. The essentials:
(§2)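 Resistance factor computed as IC50 in cisplatin-resistant line divided by IC50 in parent line, for the A2780/A2780cisR and CH1/CH1cisR pairs, from 96 h, 37 °C growth-inhibition assays against PBD-free controls.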

The test system of assay [3] is A2780. Nature of the assay: Concentration required to inhibit A2780 cell growth when compared with control after incubation for 96 hr at 37 C. It is filed as functional, cell-based. The conditions noted are these: Homo sapiens. The essentials:
as §1

Assay [4] has as its system CH1. In words: Concentration required to inhibit CH1cisR tumor cell growth when compared with control after incubation for 96 hr at 37 C. It is filed as functional, cell-based. The following applies: Homo sapiens. An outline of the steps: as §1
Assay [5] has as its system CH1. In words: Concentration required to inhibit CH1 tumor cell growth when compared with control after incubation for 96 hr at 37 C. The following applies: Homo sapiens. It is filed as functional, cell-based. The essentials: as §1
In assay [6] the test system is CH1. In words: Resistance factor was determined as IC50 cisplatin-resistant/parent for human CH1cisR tumor ovarian cell line. It is filed as functional. The essentials: as §2
Assay [7] has as its system Nucleic Acid. In words: In vitro induced thermal stabilization of duplex DNA melting after incubation with the compound (20 uM) at 37 C for 0 h. It is filed as functional. The following applies: Bos taurus. The essentials:
(§3)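 Duplex calf thymus DNA (100 µM in DNAp) mixed with ligand (20 µM), 5:1 molar ratio, in 10 mM NaH2PO4/Na2HPO4 + 1 mM Na2EDTA, pH 7.00 ± 0.01; held at 37 °C for 0, 4 or 18 h before thermal melting; ΔTm relative to DNA alone, ±0.1 °C, at least 3 determinations.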

Assay [8] concerns Nucleic Acid. Nature of the assay: In vitro induced thermal stabilization of duplex DNA melting after incubation with the compound (20 uM) at 37 C for 18 h. It is filed as functional. The conditions noted are these: Bos taurus. The essentials: as §3
Assay [9] has as its system Nucleic Acid. In words: In vitro induced thermal stabilization of duplex DNA melting after incubation with the compound (20 uM) at 37 C for 4 h. It is filed as functional. The conditions noted are these: Bos taurus. An outline of the steps:
as §3

The subject of the next assay is SK-OV-3. In words: Concentration required to inhibit SKOV-3 cell growth when compared with control after incubation for 96 hr at 37 C. It is filed as functional, cell-based. The conditions noted are these: Homo sapiens. An outline of the steps: as §1
The nature of assay [10]: Activity in NCI standard hollow fibre assay after intraperitoneal administration. It is filed as functional.
A short description of assay [11]: Activity in NCI standard hollow fibre assay after subcutaneous administration. It is filed as functional.
The nature of assay [12]: Total activity in NCI standard hollow fibre assay. It is filed as functional.
For assay [13], the system named is Nucleic Acid. In words: gIn vitro induced thermal stabilization of duplex DNA melting after incubation with the compound (20 uM) at 37 C for 0 h. It is filed as functional. The conditions noted are these: Bos taurus. The essentials:
as §3

Consider `COc1cc2c(cc1OCc1ccccc1)N=C[C@@H]1CCCN1C2=O`, for which the Concentration in the assay on A2780 [1] stood at 0.48 µM; with A2780 [3], 0.17 µM; in the assay on CH1 [4], 0.145 µM; in the assay on CH1 [5], 0.145 µM; in the assay with SK-OV-3 it was 0.46 µM. The RF is on record as 2.8 in the assay with A2780 [2] and 1 in the assay on CH1 [6]. For the same molecule, the ΔTm in the assay with Nucleic Acid [7] worked out at 0.2 °C; with Nucleic Acid [8], 0.4 °C; in the assay on Nucleic Acid [9] it was 0.4 °C.
Consider `COc1cc2c(cc1OCCC(=O)N1Cc3ccccc3C1)N=C[C@@H]1CCCN1C2=O`, for which the Concentration in the assay on A2780 [1] was found to be 0.94 µM; in the assay on A2780 [3], 0.23 µM; in the assay on CH1 [4] it was 0.42 µM; in the assay with CH1 [5], 0.24 µM; in the assay on SK-OV-3, 1.45 µM. The figures for the RF in the assay on A2780 [2] and in the assay on CH1 [6] were 4 and 2, respectively. The ΔTm with Nucleic Acid [7] came to 1 °C; in the assay on Nucleic Acid [8] it was 1.3 °C; in the assay on Nucleic Acid [9], 1.1 °C. Besides, the values for the Score in assay [10], in [11] and in assay [12] were 40, 2 and 40, respectively.
For `COc1cc2c(cc1OCCC(=O)N1CCCC1)N=C[C@@H]1CCCN1C2=O`, the Concentration with A2780 [1] was 4.3 µM; in the assay on A2780 [3] it was 1.5 µM; in the assay on CH1 [4], 1.85 µM; in the assay with CH1 [5], 1.4 µM; in the assay with SK-OV-3, 5.4 µM. In addition, the RF in the assay with A2780 [2] turned out to be 2.9; in the assay on CH1 [6], 1.3. Further, the thermal shift (ΔTm) with Nucleic Acid [8] amounted to 1.2 °C; in the assay with Nucleic Acid [9], 0.9 °C; with Nucleic Acid [13] it was 0.5 °C.
Turning to `COc1cc2c(cc1OC)C(=O)N1CCC[C@H]1C=N2`, the Concentration amounted to 0.155 µM in the assay on A2780 [1]; 0.064 µM in the assay on A2780 [3]; 0.11 µM in the assay on CH1 [4]; 0.082 µM in the assay with CH1 [5]; 1.7 µM in the assay with SK-OV-3. In addition, the RF with A2780 [2] turned out to be 2.4; with CH1 [6], 1.3. Besides, the results for the shift in melting temperature (ΔTm) with Nucleic Acid [7], in the assay with Nucleic Acid [8] and in the assay with Nucleic Acid [9] were 0.2 °C, 0.6 °C and 0.4 °C, respectively.
For the molecule `COc1cc2c(cc1OCCC(=O)N1CCCCC1)N=C[C@@H]1CCCN1C2=O`, the Concentration turned out to be 14.5 µM with A2780 [1]; 3.2 µM in the assay with A2780 [3]; 7.9 µM in the assay on CH1 [4]; 4.9 µM in the assay on CH1 [5]; 23.5 µM in the assay with SK-OV-3. Moreover, the RF in the assay with A2780 [2] is 4.5; in the assay with CH1 [6], 1.6. The ΔTm came to 0.8 °C with Nucleic Acid [7], 1.2 °C with Nucleic Acid [8] and 0.9 °C in the assay with Nucleic Acid [9].
`COc1cc2c(cc1OCCC(=O)N1CCc3ccccc31)N=C[C@@H]1CCCN1C2=O`: the Concentration in the assay with A2780 [1] is 4.9 µM; in the assay on A2780 [3], 1.55 µM; in the assay with CH1 [4] it was 3 µM; in the assay with CH1 [5] it was 1.5 µM; in the assay with SK-OV-3, 5.8 µM. Also, the RF with A2780 [2] was 3.2; with CH1 [6], 2. For the same molecule, the ΔTm in the assay with Nucleic Acid [7] was found to be 0.7 °C; in the assay with Nucleic Acid [8], 1.2 °C; in the assay on Nucleic Acid [9] it was 1 °C.
